Reference: ChEMBL document CHEMBL2417357, “Synthesis and antiprotozoal activities of benzyl phenyl ether diamidine derivatives” (Eur J Med Chem, 2013)
Calls of active or inactive are those of the source. The calls are words filed in the database; no cut-off is given here.

What was measured:
Plasmodium falciparum = assay: Antiplasmodial activity against chloroquine-resistant Plasmodium falciparum K1; type: functional, organism-based
Method in brief: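 Chloroquine-resistant K1 strain tested in vitro. IC50 is the average of duplicate determinations.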

[1] = Selectivity index, ratio of IC50 for rat L6 cells to IC50 for Trypanosoma brucei rhodesiense STIB900; type: toxicity, cell-based; conditions: read-out: Ratio IC50
Method in brief: (§1)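 SI = IC50 in rat L6 myoblasts / IC50 against the parasite (T. b. rhodesiense STIB900 or P. falciparum K1). Each IC50 is the average of duplicate determinations.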

L6 = assay: Cytotoxicity against rat L6 cells after 72 hrs by Alamar blue assay; type: cell-based; conditions: L6, 72 h
Method in brief: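 Rat L6 myoblast cells; cytotoxic IC50 taken as the average of duplicate determinations.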

[2] = Selectivity index, ratio of IC50 for rat L6 cells to IC50 for chloroquine-resistant Plasmodium falciparum K1; type: toxicity, cell-based; conditions: read-out: Ratio IC50; method in brief: as §1
[3] = test system: Trypanosoma brucei rhodesiense; assay: Antitrypanosomal activity against Trypanosoma brucei rhodesiense STIB900 after 72 hrs by Alamar blue assay; type: functional, organism-based; conditions: STIB900, 72 h
[4] = test system: Trypanosoma brucei rhodesiense; assay: Antitrypanosomal activity against Trypanosoma brucei rhodesiense STIB900 infected in NMRI mouse assessed as mean survival days at 25 mg/kg, po administered for 4 days; type: functional
Method in brief: (§2)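 Female NMRI mice, acute infection model with T. b. rhodesiense STIB900. Compound given as a single daily dose for four days, intraperitoneally or orally. Cure means survival to 60 days post-infection without parasitaemia relapse. Mean survival recorded in days.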

[5] = test system: Trypanosoma brucei rhodesiense; assay: Antitrypanosomal activity against Trypanosoma brucei rhodesiense STIB900 infected in NMRI mouse assessed as cured animal at 25 mg/kg, po administered for 4 days; type: functional, organism-based; set-up: dose 25 mg/kg
Method in brief: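 Acute model in female NMRI mice infected with T. b. rhodesiense STIB900. Single daily doses given for four days, intraperitoneally or orally. Mice surviving 60 days post-infection without parasitaemia relapse counted as cured; result reported as cured/infected out of 4 mice per group, with mean survival in days.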

Leishmania donovani = assay: Antileishmanial activity against amastigotes of Leishmania donovani MHOM/SD/62/IS-CL2D; type: functional, organism-based
Method in brief: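 Axenic amastigotes of L. donovani MHOM/SD/62/IS-CL2D; IC50 taken as the average of at least two determinations.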

[6] = Selectivity index, ratio of IC50 for rat L6 cells to IC50 for amastigotes of Leishmania donovani; type: toxicity, cell-based; conditions: read-out: Ratio IC50
Method in brief: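 SI = IC50 in rat L6 myoblasts / IC50 against L. donovani MHOM/SD/62/IS-CL2D axenic amastigotes. The amastigote IC50 is the average of at least two determinations; the L6 IC50 is the average of duplicates.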

[7] = test system: Trypanosoma brucei rhodesiense; assay: Antitrypanosomal activity against Trypanosoma brucei rhodesiense STIB900 infected in NMRI mouse assessed as mean survival days at 5 mg/kg, ip administered for 4 days; type: functional; conditions: route intraperitoneal; method in brief: as §2

SMILES	IC50 (Plasmodium falciparum)	selectivity ratio [1]	IC50 (L6)	selectivity ratio [2]	IC50 [3]	MSD [4]	Activity [5]	IC50 (Leishmania donovani)	selectivity ratio [6]	MSD [7]
N=C(N)c1ccc(COc2ccc(Cl)cc2)cc1	> 3.36 µM	8	20.7 µM	< 6	2.71 µM	–	–	–	–	–
CO/N=C(\N)c1ccc(COc2ccc(/C(N)=N/OC)cc2I)cc1.Cl.Cl	> 10.3 µM	2	86.6 µM	< 8	50.4 µM	29.75 days	inactive	–	–	–
CO/N=C(\N)c1ccc(COc2c(OC)cc(/C(N)=N/OC)cc2OC)cc1.Cl.Cl	> 10.6 µM	> 1	> 190 µM	–	129 µM	11.75 days	inactive	100 µM	> 2	–
Cl.Cl.Cl.N/C(=N\O)c1cccc(COc2ccc(/C(N)=N/O)cc2Cl)c1	> 11.2 µM	< 1	2.26 µM	< 1	49.2 µM	>39 days	–	> 100 µM	< 1	–
COc1cc(/C(N)=N/O)cc(Br)c1OCc1cccc(/C(N)=N/O)c1.Cl.Cl	> 10.4 µM	< 1	28.9 µM	< 3	87.9 µM	31.75 days	inactive	> 100 µM	< 1	–
N=C(N)c1cccc(COc2cccc([N+](=O)[O-])c2)c1	> 3.07 µM	14	104 µM	< 34	7.28 µM	–	–	–	–	–
CO/N=C(\N)c1ccc(COc2ccc(/C(N)=N/OC)cc2)cc1.Cl.Cl	5.78 µM	–	> 224 µM	–	> 224 µM	13.25 days	inactive	> 100 µM	2	–
CC(C)c1ccc(OCc2ccc(C(=N)N)cc2)cc1	2.37 µM	4	5.36 µM	3	1.29 µM	–	–	49.5 µM	< 1	–
N=C(N)c1ccc(-c2ccc(-c3ccc(C(=N)N)cc3)o2)cc1 [FURAMIDINE]	–	–	–	–	–	–	–	–	–	>46 days
CO/N=C(\N)c1cccc(COc2c(Cl)cc(/C(N)=N/OC)cc2Cl)c1.Cl.Cl.Cl.Cl	5.91 µM	2	108 µM	18	60.1 µM	21.75 days	inactive	> 50 µM	< 2	–
CC(C)NC(=N)c1ccc(COc2ccc(C(=N)NC(C)C)cc2)cc1	0.02 µM	> 107	> 144 µM	> 7370	1.35 µM	–	–	26.6 µM	> 5	–
Cl.Cl.N/C(=N\O)c1cccc(COc2ccc(/C(N)=N/O)cc2Br)c1	5.8 µM	< 1	4.39 µM	< 1	14.7 µM	12.75 days	inactive	> 100 µM	< 1	–
N=C(N)c1cccc(OCc2ccccc2)c1	> 3.81 µM	17	156 µM	< 41	9.32 µM	–	–	–	–	–
CO/N=C(\N)c1cccc(COc2c(I)cc(/C(N)=N/OC)cc2OC)c1.Cl.Cl	1.12 µM	1	81.4 µM	73	75.1 µM	40.25 days	–	> 100 µM	< 1	–
C[C@@H]1CC[C@H]2[C@@H](C)C(=O)O[C@@H]3O[C@@]4(C)CC[C@@H]1[C@]32OO4 [ARTEMISININ]	0.0041 µM	–	> 319 µM	–	–	–	–	–	–	–
CO/N=C(\N)c1cccc(COc2c(OC)cc(/C(N)=N/OC)cc2OC)c1.Cl.Cl	> 10.4 µM	> 1	> 188 µM	–	109 µM	15 days	inactive	> 100 µM	< 2	–
N=C(N)c1ccc(COc2ccc(C(=N)N)cc2Cl)cc1	0.006 µM	147	3.2 µM	552	0.022 µM	–	–	2.89 µM	1	>51 days
COc1ccc(OCc2ccc(C(=N)N)cc2)cc1	> 3.42 µM	36	143 µM	< 42	3.95 µM	–	–	–	–	–

SMILES	IC50 (Plasmodium falciparum)	selectivity ratio [1]	IC50 (L6)	selectivity ratio [2]	IC50 [3]	MSD [4]	Activity [5]	IC50 (Leishmania donovani)	selectivity ratio [6]	MSD [7]
COc1cc(/C(N)=N/O)cc(OC)c1OCc1ccc(/C(N)=N/O)cc1.Cl.Cl	11.1 µM	< 1	56.8 µM	5.11	161 µM	14.5 days	inactive	34.1 µM	1.67	–
CO/N=C(\N)c1cccc(COc2ccc(/C(N)=N/OC)cc2Cl)c1.Cl.Cl.Cl	> 10.2 µM	3	89.6 µM	< 9	26.1 µM	29.25 days	inactive	> 100 µM	< 1	–
N=C(N)c1cc(I)c(OCc2cccc([N+](=O)[O-])c2)c(I)c1	0.296 µM	3	7.72 µM	26	2.66 µM	–	–	34.3 µM	< 1	–
N=C(N)c1cccc(OCc2cccc([N+](=O)[O-])c2)c1	> 3.16 µM	164	78.9 µM	< 25	0.481 µM	–	–	–	–	–
N=C(N)c1ccc(OCc2ccc([N+](=O)[O-])cc2)c(I)c1	0.951 µM	6	10.7 µM	11	1.9 µM	–	–	> 50 µM	< 1	–
Cl.Cl.Cl.Cl.N/C(=N\O)c1cccc(COc2c(Cl)cc(/C(N)=N/O)cc2Cl)c1	11.5 µM	< 1	14.4 µM	1	26.4 µM	>53.25 days	–	> 100 µM	< 1	–
N=C(N)c1ccc(COc2ccccc2)cc1	> 3.56 µM	45	167 µM	< 47	3.71 µM	–	–	–	–	–
N=C(N)c1cccc(COc2ccc(C(=N)N)cc2Br)c1	0.052 µM	3410	15.7 µM	302	0.005 µM	–	–	1.86 µM	8	>37.5 days
N=C(N)c1ccc(COc2ccc([N+](=O)[O-])cc2)cc1	> 3.07 µM	18	79.2 µM	< 26	4.41 µM	–	–	–	–	–
N=C(N)c1ccc(COc2cccc([N+](=O)[O-])c2)cc1	> 3.25 µM	27	57.8 µM	< 18	2.12 µM	–	–	–	–	–
CO/N=C(\N)c1ccc(COc2ccc(/C(N)=N/OC)cc2Br)cc1.Cl.Cl	> 10.2 µM	5	101 µM	< 10	18.8 µM	>32.5 days	–	> 100 µM	< 1	–
N=C(N)c1cccc(COc2ccc(C(=N)N)cc2I)c1	0.013 µM	1190	6.06 µM	477	0.005 µM	–	–	1.27 µM	5	>31.25 days
N=C(N)c1ccc(OCc2ccccc2)cc1	> 3.56 µM	69	127 µM	< 36	1.84 µM	–	–	–	–	–
N=C(N)c1ccc(COc2ccc(N)cc2)cc1	2.56 µM	> 90	> 271 µM	> 106	3 µM	–	–	–	–	–
CO/N=C(\N)c1cccc(COc2c(Br)cc(/C(N)=N/OC)cc2OC)c1.Cl.Cl	3.35 µM	< 1	70.5 µM	21	81.5 µM	>52.25 days	–	> 100 µM	< 1	–
N=C(N)c1ccc(COc2ccc(C(=N)N)cc2I)cc1	0.006 µM	312	5.3 µM	898	0.017 µM	–	–	1.94 µM	3	>41.5 days
N=C(N)c1ccc(OCCCCCOc2ccc(C(=N)N)cc2)cc1 [PENTAMIDINE]	–	–	–	–	–	–	–	–	–	>38 days
